Laboratory results taken from ChEMBL document CHEMBL3232844, “Synthesis and structure activity relationships of schweinfurthin indoles” (2014).

What was measured:
Type in all cases: functional
[1] = tested on: HOP-92; experiment: Cytotoxicity against human HOP92 cells; details: for CC50: read-out: pLC50 (the source's name) (converted); for TGI: read-out: pTGI (converted)
Procedure, shortened: (§1)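 Tested in a 60-cell-line human tumor panel screen; the read-out is growth inhibition, reported as GI50 for each cell line.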

[2] = Cytotoxicity against human EKVX cells; details: for TGI: read-out: pTGI (converted); procedure, shortened: as §1
[3] = tested on: NCI-H460; experiment: Cytotoxicity against human NCI-H460 cells; details: for CC50: read-out: pLC50 (the source's name) (converted); for TGI: read-out: pTGI (converted); procedure, shortened: as §1
[4] = Cytotoxicity against human OVCAR3 cells; details: for GI50: OVCAR-3; for CC50: OVCAR-3, read-out: pLC50 (the source's name) (converted); for TGI: OVCAR-3, read-out: pTGI (converted); procedure, shortened: as §1
[5] = tested on: RPMI-8226; experiment: Cytotoxicity against human RPMI8226 cells; details: for CC50: read-out: pLC50 (the source's name) (converted); for TGI: read-out: pTGI (converted); procedure, shortened: as §1
[6] = tested on: Malme-3M; experiment: Cytotoxicity against human MALME-3M cells; details: for CC50: read-out: pLC50 (the source's name) (converted); for TGI: read-out: pTGI (converted); procedure, shortened: as §1
[7] = tested on: U-251; experiment: Cytotoxicity against human U251 cells; details: for CC50: read-out: pLC50 (the source's name) (converted); for TGI: read-out: pTGI (converted)
Procedure, shortened: (§2)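 Cell line run as part of the 60-cell-line screening panel; growth inhibition was reported as a GI50 for each line.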

[8] = tested on: SK-MEL-5; experiment: Cytotoxicity against human SK-MEL-5 cells; details: for CC50: read-out: pLC50 (the source's name) (converted); for TGI: read-out: pTGI (converted); procedure, shortened: as §1
[9] = tested on: NCI-H522; experiment: Cytotoxicity against human NCI-H522 cells; details: for CC50: read-out: pLC50 (the source's name) (converted); for TGI: read-out: pTGI (converted); procedure, shortened: as §1
[10] = tested on: PC-3; experiment: Cytotoxicity against human PC3 cells; details: for TGI: read-out: pTGI (converted); procedure, shortened: as §1
[11] = tested on: SK-MEL-28; experiment: Cytotoxicity against human SK-MEL-28 cells; details: for CC50: read-out: pLC50 (the source's name) (converted); for TGI: read-out: pTGI (converted); procedure, shortened: as §1
[12] = tested on: MCF7; experiment: Cytotoxicity against human MCF7 cells; details: for TGI: read-out: pTGI (converted); procedure, shortened: as §1
[13] = tested on: T47D; experiment: Cytotoxicity against human T47D cells; details: for CC50: read-out: pLC50 (the source's name) (converted); for TGI: read-out: pTGI (converted); procedure, shortened: as §2
[14] = tested on: SW-620; experiment: Cytotoxicity against human SW620 cells; details: for CC50: read-out: pLC50 (the source's name) (converted); for TGI: read-out: pTGI (converted); procedure, shortened: as §2
[15] = Cytotoxicity against human OVCAR5 cells; details: for GI50: OVCAR-5; for CC50: OVCAR-5, read-out: pLC50 (the source's name) (converted); for TGI: OVCAR-5, read-out: pTGI (converted); procedure, shortened: as §1
[16] = tested on: MOLT-4; experiment: Cytotoxicity against human MOLT4 cells; details: for CC50: read-out: pLC50 (the source's name) (converted); for TGI: read-out: pTGI (converted); procedure, shortened: as §1
[17] = Cytotoxicity against human Hs578T cells; details: Hs-578T; for TGI: read-out: pTGI (converted); procedure, shortened: as §1

In the case of COc1cc(/C=C/c2cc(OC)c3ccn(C)c3c2)cc2c1O[C@]1(C)CC[C@@H](O)C(C)(C)[C@H]1C2, the GI50 [1] is reported as 1.2 µM, the CC50 [1] is reported as > 100 µM and the TGI [1] is reported as 5.75 µM. It also gave a GI50 [2] of 1.58 µM, a TGI [2] of 49 µM and a GI50 [3] of 1.07 µM. For the same molecule, the CC50 [3] was 61.7 µM, the TGI [3] was 12 µM and the GI50 [4] was 6.46 µM. It also gave a CC50 [4] of 57.5 µM, a TGI [4] of 23.4 µM and a GI50 [5] of 0.17 µM. The CC50 [5] was > 100 µM, the TGI [5] was 2 µM and the GI50 [6] was 3.8 µM. For the same molecule, the CC50 [6] was > 100 µM, the TGI [6] was 47.9 µM and the GI50 [7] was 0.355 µM. The CC50 [7] was 69.2 µM, the TGI [7] was 15.5 µM and the GI50 [8] was 0.513 µM. The CC50 [8] was 2.24 µM, the TGI [8] was 1.07 µM and the GI50 [9] was 1.82 µM. The CC50 [9] was > 100 µM, the TGI [9] was 8.13 µM and the GI50 [10] was 0.692 µM. For the same molecule, the LC50 [10] was > 100 µM, the TGI [10] was 83.2 µM and the GI50 [11] was 1.74 µM. For the same molecule, the CC50 [11] was 64.6 µM, the TGI [11] was 17.4 µM and the GI50 [12] was 1.51 µM. It also gave an LC50 [12] of 66.1 µM, a TGI [12] of 14.5 µM and a GI50 [13] of 4.37 µM. For the same molecule, the CC50 [13] was > 100 µM, the TGI [13] was 38.9 µM and the GI50 [14] was 1.29 µM. It also gave a CC50 [14] of 10.5 µM, a TGI [14] of 3.39 µM and a GI50 [15] of 4.57 µM. For the same molecule, the CC50 [15] was > 100 µM, the TGI [15] was 38 µM and the GI50 [16] was 0.437 µM. For the same molecule, the CC50 [16] was > 100 µM, the TGI [16] was 8.51 µM and the GI50 [17] was 0.355 µM. The LC50 [17] was > 100 µM and the TGI [17] was 5.01 µM.
For COc1cc(/C=C/c2cc(O)c3ccn(C)c3c2)cc2c1O[C@]1(C)CC[C@@H](O)C(C)(C)[C@H]1C2, the GI50 [1] was 0.525 µM, the CC50 [1] was > 100 µM and the TGI [1] was 5.62 µM. For the same molecule, the GI50 [2] was 4.27 µM, the CC50 ([2]; read-out: pLC50 (the source's name) (converted)) was > 100 µM and the TGI [2] was 85.1 µM. The GI50 [3] was 1.66 µM, the CC50 [3] was > 100 µM and the TGI [3] was > 100 µM. The GI50 [4] was 4.79 µM, the CC50 [4] was > 100 µM and the TGI [4] was 42.7 µM. The GI50 [5] was 0.0708 µM, the CC50 [5] was > 100 µM and the TGI [5] was 1.62 µM. The GI50 [6] was 0.309 µM, the CC50 [6] was > 100 µM and the TGI [6] was 49 µM. For the same molecule, the GI50 [7] was 0.417 µM, the CC50 [7] was > 100 µM and the TGI [7] was 63.1 µM. It also gave a GI50 [8] of 1.15 µM, a CC50 [8] of 5.25 µM and a TGI [8] of 2.45 µM. For the same molecule, the GI50 [9] was 1.45 µM, the CC50 [9] was > 100 µM and the TGI [9] was 4.37 µM. For the same molecule, the GI50 [10] was 0.575 µM, the LC50 [10] was > 100 µM and the TGI [10] was 67.6 µM. The GI50 [11] was 0.832 µM, the CC50 [11] was > 100 µM and the TGI [11] was 16.2 µM. For the same molecule, the GI50 [12] was 0.741 µM, the LC50 [12] was > 100 µM and the TGI [12] was 42.7 µM. For the same molecule, the GI50 [13] was 5.62 µM, the CC50 [13] was > 100 µM and the TGI [13] was 60.3 µM. The GI50 [14] was 1.02 µM, the CC50 [14] was > 100 µM and the TGI [14] was 3.24 µM. For the same molecule, the GI50 [15] was 12.3 µM, the CC50 [15] was > 100 µM and the TGI [15] was 77.6 µM. The GI50 [16] was 0.447 µM, the CC50 [16] was > 100 µM and the TGI [16] was 10.2 µM. The GI50 [17] was 0.141 µM, the LC50 [17] was > 100 µM and the TGI [17] was 20.4 µM.
